According to ChEMBL document CHEMBL4257575, “Discovery of Novel Flavonoid Dimers To Reverse Multidrug Resistance Protein 1 (MRP1, ABCC1) Mediated Drug Resistance in Cancers Using a High Throughput Platform with "Click Chemistry"” (J Med Chem, 2018):

Tests used:
Assay type in all cases: cell-based
[1] = Cytotoxicity against human 2008/MRP1 cells assessed as cell survival at 2 uM after 5 days by MTS assay relative to control; settings: read-out: Survival
[2] = molecular target: T1, Multidrug resistance-associated protein 1 (Homo sapiens, UniProt P33527); test: Inhibition of MRP1 in human 2008/MRP1 cells assessed as potentiation of doxorubicin-induced cytotoxicity by measuring cell survival at 2 uM after 5 days by MTS assay relative to control; settings: 120 h
T1 sequence (P33527 whole entry): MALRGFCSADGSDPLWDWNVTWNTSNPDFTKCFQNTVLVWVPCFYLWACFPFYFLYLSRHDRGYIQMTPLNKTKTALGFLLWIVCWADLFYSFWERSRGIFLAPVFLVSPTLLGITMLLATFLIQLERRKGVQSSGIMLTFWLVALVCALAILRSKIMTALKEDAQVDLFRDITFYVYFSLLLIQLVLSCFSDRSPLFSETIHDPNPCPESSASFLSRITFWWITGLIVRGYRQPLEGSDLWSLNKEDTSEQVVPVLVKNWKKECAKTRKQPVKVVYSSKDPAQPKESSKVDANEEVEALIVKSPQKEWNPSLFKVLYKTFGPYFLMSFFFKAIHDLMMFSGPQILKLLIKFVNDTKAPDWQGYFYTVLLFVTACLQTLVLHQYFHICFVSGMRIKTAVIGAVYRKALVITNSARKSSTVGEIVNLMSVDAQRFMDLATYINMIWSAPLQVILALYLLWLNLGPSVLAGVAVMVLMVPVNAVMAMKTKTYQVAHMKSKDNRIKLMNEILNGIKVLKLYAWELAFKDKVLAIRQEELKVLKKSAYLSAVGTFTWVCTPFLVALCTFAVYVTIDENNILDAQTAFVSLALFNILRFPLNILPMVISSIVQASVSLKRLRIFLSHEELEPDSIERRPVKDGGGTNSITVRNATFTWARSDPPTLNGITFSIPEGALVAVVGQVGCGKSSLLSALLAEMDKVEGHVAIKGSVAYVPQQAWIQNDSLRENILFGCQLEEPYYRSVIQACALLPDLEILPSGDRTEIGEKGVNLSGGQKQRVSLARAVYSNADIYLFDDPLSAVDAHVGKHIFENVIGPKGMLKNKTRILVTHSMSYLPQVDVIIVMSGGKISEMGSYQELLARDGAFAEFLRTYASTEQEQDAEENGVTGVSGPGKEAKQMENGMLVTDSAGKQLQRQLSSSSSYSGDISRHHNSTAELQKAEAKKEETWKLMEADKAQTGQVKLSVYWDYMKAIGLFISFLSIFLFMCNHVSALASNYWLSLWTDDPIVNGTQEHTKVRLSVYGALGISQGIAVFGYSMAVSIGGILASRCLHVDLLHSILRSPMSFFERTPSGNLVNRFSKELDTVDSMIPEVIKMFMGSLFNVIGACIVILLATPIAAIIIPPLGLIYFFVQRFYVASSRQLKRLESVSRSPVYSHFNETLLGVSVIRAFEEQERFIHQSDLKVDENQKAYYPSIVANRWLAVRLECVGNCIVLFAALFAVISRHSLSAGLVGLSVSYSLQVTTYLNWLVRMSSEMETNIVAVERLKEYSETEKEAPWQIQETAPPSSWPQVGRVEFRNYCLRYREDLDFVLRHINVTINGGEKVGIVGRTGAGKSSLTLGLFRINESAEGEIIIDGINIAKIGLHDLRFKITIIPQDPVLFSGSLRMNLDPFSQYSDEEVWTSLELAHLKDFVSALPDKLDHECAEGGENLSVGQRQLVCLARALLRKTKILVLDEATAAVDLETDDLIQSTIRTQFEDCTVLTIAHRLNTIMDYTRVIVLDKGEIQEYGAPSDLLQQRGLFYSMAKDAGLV
Summary of the method: (§1)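 2008/MRP1 cells (retroviral human MRP1 transfectant; RPMI 1640, 10% FBS) at 4,000 per well, with 100 nM doxorubicin plus crude, unpurified click products in DMSO: 2 µM in the primary screen, 1 µM in the secondary. Incubated 5 days at 37 °C. MTS/PMS added for 2 h at 37 °C, absorbance read at 490 nm. % survival is relative to wells without DOX or product. Run in triplicate, at least three experiments.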

[3] = molecular target: T1, Multidrug resistance-associated protein 1; test: Inhibition of MRP1 in human 2008/MRP1 cells assessed as potentiation of doxorubicin-induced cytotoxicity by measuring cell survival at 1 uM after 5 days by MTS assay relative to control; settings: 120 h; summary of the method: as §1

Row | SMILES | viability at 120 h, 2 µM [1] [%] | Survival [2] [%] | Survival [3] [%]
1 | O=C1c2ccccc2C(=O)N1CCc1cn(CCOCCOCCOc2ccc(-c3oc4ccccc4c(=O)c3OCc3ccccc3)cc2)nn1 | 16 | 34 | 
2 | O=c1cc(-c2ccccc2)oc2cc(OCCOCc3cn(CCOCCOc4ccc(-c5oc6ccccc6c(=O)c5OCc5ccccc5)cc4)nn3)ccc12 | 85 | 46 | 56
3 | O=C1c2ccccc2C(=O)N1CCc1cn(CCOCCOCCOc2ccc(-c3cc(=O)c4ccccc4o3)cc2)nn1 | 4 | 28 | 
4 | O=c1cc(-c2ccc(OCCCc3cn(CCOCCOCCOc4ccc(-c5cc(=O)c6cc(F)ccc6o5)cc4)nn3)cc2)oc2ccccc12 | 44 | 46 | 
5 | O=c1cc(-c2ccccc2)oc2cc(OCCN(Cc3ccccc3)Cc3cn(CCOCCOc4ccc(-c5oc6ccccc6c(=O)c5OCc5ccccc5)cc4)nn3)ccc12 | 82 | 49 | 53
6 | COc1cccc(COc2c(-c3ccc(OCCCCc4cn(CCOCCOc5ccc(-c6cc(=O)c7ccccc7o6)cc5)nn4)cc3)oc3ccccc3c2=O)c1 | 63 | 40 | 
7 | O=c1cc(-c2ccc(OCCCc3cn(CCOCCOc4ccc5c(=O)cc(-c6ccccc6)oc5c4)nn3)cc2)oc2ccccc12 | 39 | 39 | 
8 | O=c1[nH]c(-c2ccc(OCCCc3cn(CCOCCOc4ccc5c(=O)cc(-c6ccccc6)oc5c4)nn3)cc2)nc2ccccc12 | 65 | 49 | 70
9 | COCOc1cc(OCc2ccccc2)c2c(=O)cc(-c3ccc(OCCCc4cn(CCOCCOc5ccc(-c6cc(=O)c7ccccc7o6)cc5)nn4)cc3)oc2c1 | 95 | 39 | 64
10 | O=c1cc(-c2ccc(OCCCc3cn(CCOc4cccc5c(=O)cc(-c6ccccc6)oc45)nn3)cc2)oc2cc(F)ccc12 |  | 77 | 
11 | COc1cccc(COc2c(-c3ccc(OCCCCc4cn(CCOc5cccc6c(=O)cc(-c7ccccc7)oc56)nn4)cc3)oc3ccccc3c2=O)c1 |  | 51 | 
12 | Cc1ccc2oc(-c3ccc(OCCOCCOCCN=[N+]=[N-])cc3)cc(=O)c2c1 |  | 84 | 
13 | C#CCCCCOc1ccc2c(=O)cc(-c3ccccc3)oc2c1 |  | 99 | 
14 | C#Cc1cccc(C#C)c1 |  | 84 | 
15 | C#CCCCOc1ccc2c(=O)cc(-c3ccccc3)oc2c1 |  | 85 | 
16 | C#CCNc1ccccc1 |  | 87 | 
17 | O=c1cc(-c2ccccc2)oc2cc(OCCCc3cn(CCOCCOc4ccc(-c5cc(=O)c6cc(F)ccc6o5)cc4)nn3)ccc12 |  | 55 | 
18 | O=C1c2ccccc2C(=O)N1CCc1cn(CCOCCOc2ccc3c(=O)cc(-c4ccccc4)oc3c2)nn1 |  | 51 | 
19 | O=c1cc(-c2ccc(OCCCc3cn(CCOCCOCCOc4ccc(-c5oc6ccccc6c(=O)c5OCc5ccccc5)cc4)nn3)cc2)oc2cc(F)ccc12 | 97 | 37 | 53
20 | O=c1cc(-c2ccccc2)oc2cc(OCCCCc3cn(CCOCCOc4cccc(-c5oc6ccccc6c(=O)c5OCc5ccccc5)c4)nn3)ccc12 |  | 62 | 
21 | O=c1cc(-c2ccc(OCCOCCOCCn3cc(CNc4ccccc4)nn3)cc2)oc2ccc(F)cc12 |  | 90 | 
22 | O=c1c(OCc2ccccc2)c(-c2ccc(OCCOCCn3cc(CN(Cc4ccccc4)Cc4cn(CCOCCOc5ccc(-c6oc7ccccc7c(=O)c6OCc6ccccc6)cc5)nn4)nn3)cc2)oc2ccccc12 |  | 62 | 
23 | O=c1c(OCc2ccccc2)c(-c2cccc(OCCOCCn3cc(CN4CCN(Cc5cn(CCOCCOc6cccc(-c7oc8ccccc8c(=O)c7OCc7ccccc7)c6)nn5)CC4)nn3)c2)oc2ccccc12 |  | 84 | 
24 | [N-]=[N+]=NCCOCCOc1cccc(-c2oc3ccccc3c(=O)c2OCc2ccccc2)c1 |  | 86 | 
25 | C#CCCCCOc1ccc(/C=C/C(=O)c2cc(CC)ccc2O)cc1 |  | 103 | 
26 | O=c1[nH]c(-c2ccc(OCCCc3cn(CCOc4cccc5c(=O)cc(-c6ccccc6)oc45)nn3)cc2)nc2ccccc12 |  | 67 | 
